Active and inactive are the calls of the source. No cut-off for these calls is given here.
How the values were obtained:
MDA-MB-468 = assay: Cytotoxicity against human MDA-MB-468 cells assessed as growth inhibition after 4 days by XTT assay; assay type: functional, cell-based; conditions: MDA-MB-468, 96 h
In short: (§1)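 Cells kept in low-glucose DMEM with 10% FBS and 1% penicillin-streptomycin, seeded in 96-well plates the day before treatment. Compound exposure lasted four days, and the XTT cell proliferation kit was read on day 6 after drug addition. Dose-response cytotoxicity was measured in triplicate sets.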

[1] = biological target: T1, DNA repair protein RAD51 homolog 1 (Homo sapiens) (UniProt Q06609); assay: Inhibition of RAD51 (unknown origin) multimerization by gel filtration method
T1 sequence (whole entry): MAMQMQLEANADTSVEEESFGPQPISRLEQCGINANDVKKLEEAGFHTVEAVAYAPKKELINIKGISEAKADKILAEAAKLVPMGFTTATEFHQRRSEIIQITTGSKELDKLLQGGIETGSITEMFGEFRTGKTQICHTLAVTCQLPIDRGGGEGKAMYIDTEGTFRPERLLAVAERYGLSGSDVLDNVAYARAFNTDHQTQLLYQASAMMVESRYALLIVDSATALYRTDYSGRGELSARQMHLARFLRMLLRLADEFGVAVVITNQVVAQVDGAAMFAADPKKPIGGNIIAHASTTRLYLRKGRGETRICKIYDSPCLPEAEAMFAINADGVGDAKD
In short: (§2)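 Purified RAD51 (3.2 µg) preincubated with compound at 1:10 protein:compound molar ratio, 15 min at 37°C. Then 15 min in 50 mM triethanolamine-HCl pH 7.5, 0.5 mM Mg(OAc)2, 1 mM DTT, 2 mM ATP, 100 µg/ml BSA. Run on Superdex 200 PC 3.2/30 gel filtration in the same buffer. 50 µl fractions dot-blotted onto PVDF and probed with anti-RAD51 mAb 14B4.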

[2] = biological target: T1, DNA repair protein RAD51 homolog 1 (Homo sapiens); assay: Inhibition of RAD51 in human HeLa cells expressing DR-GFP assessed as reduction of homologous recombination frequency at 10 to 20 uM after 24 hrs by I-SceI inducible gene conversion assay; assay type: cell-based
In short: (§3)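 HeLa cells stably carrying DR-GFP (puromycin 2 µg/mL selection) were transiently transfected with I-SceI vector pCBASce for 24 h to induce DSBs. They were then treated with DMSO or compound at 10 or 20 µM for another 24 h. GFP-positive percentage was measured by flow cytometry as means±SD from three independent experiments.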

K562 = assay: Cytotoxicity against human K562 cells assessed as growth inhibition after 4 days by XTT assay; assay type: functional, cell-based; conditions: K562, 96 h
MCF7 = assay: Cytotoxicity against human MCF7 cells assessed as growth inhibition after 4 days by XTT assay; assay type: functional, cell-based; conditions: MCF7, 96 h; in short: as §1
MDA-MB-231 = assay: Cytotoxicity against human MDA-MB-231 cells assessed as growth inhibition after 4 days by XTT assay; assay type: functional, cell-based; conditions: MDA-MB-231, 96 h; in short: as §1
MDA-MB-361 = assay: Cytotoxicity against human MDA-MB-361 cells assessed as growth inhibition after 4 days by XTT assay; assay type: functional, cell-based; conditions: MDA-MB-361, 96 h; in short: as §1
MDA-MB-435 = assay: Cytotoxicity against human MDA-MB-435 cells assessed as growth inhibition after 4 days by XTT assay; assay type: functional, cell-based; conditions: MDA-MB-435, 96 h; in short: as §1
[3] = Cytotoxicity against human Hs578T cells assessed as growth inhibition after 4 days by XTT assay; assay type: functional, cell-based; conditions: Hs-578T, 96 h; in short: as §1
T47D = assay: Cytotoxicity against human T47D cells assessed as growth inhibition after 4 days by XTT assay; assay type: functional, cell-based; conditions: 96 h
U2OS = assay: Cytotoxicity against human U2OS cells assessed as growth inhibition after 4 days by XTT assay; assay type: functional, cell-based; conditions: 96 h; in short: as §1
T98G = assay: Cytotoxicity against human T98G cells assessed as growth inhibition after 4 days by XTT assay; assay type: functional, cell-based; conditions: 96 h; in short: as §1
HeLa = assay: Cytotoxicity against human HeLa cells assessed as growth inhibition after 4 days by XTT assay; assay type: functional, cell-based; conditions: 96 h
[4] = Cytotoxicity against human MCF10A cells assessed as growth inhibition after 4 days by XTT assay; assay type: cell-based; conditions: MCF-10A, 96 h
[5] = Selectivity ratio of IC50 for human MCF10A cells to IC50 for human T47D cells; assay type: ADME, cell-based, MCF-10A; conditions: MCF10A cells versus T47D cells
[6] = Selectivity ratio of IC50 for human MCF10A cells to IC50 for human T98G cells; assay type: ADME, cell-based, MCF-10A; conditions: MCF10A cells versus T98G cells
[7] = biological target: T1, DNA repair protein RAD51 homolog 1 (Homo sapiens); assay: Inhibition of RAD51 (unknown origin) multimerization at 1:10 M ratio of protein to compound after 15 mins by gel filtration method; in short: as §2
[8] = biological target: T1, DNA repair protein RAD51 homolog 1 (Homo sapiens); assay: Inhibition of RAD51 in human HeLa cells expressing DR-GFP assessed as reduction of homologous recombination frequency after 24 hrs by I-SceI inducible gene conversion assay; assay type: cell-based; in short: as §3

| SMILES | IC50 (MDA-MB-468) [µM] | further results |
| --- | --- | --- |
| O=S(=O)(Cc1cccc(C(F)(F)F)c1)N1CCc2ccccc2[C@H]1c1c[nH]c2ccccc12 | 22.2 | – |
| O=S(=O)(Cc1ccccc1C(F)(F)F)N1CCc2ccccc2[C@H]1c1c[nH]c2ccccc12 | 16.7 | – |
| O=S(=O)(Cc1ccccc1)N1C=Cc2ccccc2C1c1c[nH]c2ccccc12 (racemic) | 14.8 | inhibition [1]: Active; inhibition [2]: Active |
| O=S(=O)(Cc1ccccc1)N1Cc2ccccc2[C@@H]1c1c[nH]c2ccccc12 | – | IC50 (K562): 3.6 µM; IC50 (MCF7): 3.1 µM; IC50 (MDA-MB-231): 3.5 µM; IC50 (MDA-MB-361): 4.5 µM; IC50 (MDA-MB-435): 4 µM; IC50 [3]: 4.9 µM; IC50 (T47D): 6.3 µM; IC50 (U2OS): 4.7 µM; IC50 (T98G): 9.5 µM; IC50 (HeLa): 3.6 µM; IC50 [4]: > 30 µM; selectivity ratio [5]: > 4.8; selectivity ratio [6]: > 3.2; inhibition [7]: Active; inhibition [8]: Dose-dependent effect |
| COc1nccc2c(C3c4ccccc4C=CN3S(=O)(=O)Cc3ccccc3)c[nH]c12 (racemic) | 6.3 | – |
| O=S(=O)(Cc1ccccc1)N1CC=Cc2ccccc2[C@H]1c1c[nH]c2ccccc12 | > 50 | – |
| O=S(=O)(Cc1ccc(C(F)(F)F)cc1)N1CCc2ccccc2[C@H]1c1c[nH]c2ccccc12 | 20.7 | – |
| Nc1ncc([C@@H]2c3ccccc3CCN2S(=O)(=O)Cc2ccccc2)s1 | > 25 | – |
| O=S(=O)(Cc1cccc(C(F)(F)F)c1)N1CCc2ccccc2[C@@H]1c1c[nH]c2ccccc12 | 11.1 | – |
| O=S(=O)(Cc1ccccc1)N1CCc2ccccc2[C@H]1c1n[nH]c2ccccc12 | 14.3 | – |
| O=S(=O)(Cc1ccccc1F)N1CCc2ccccc2[C@H]1c1c[nH]c2ccccc12 | 19.2 | – |
| O=S(=O)(Cc1ccccc1F)N1CCc2ccccc2[C@@H]1c1c[nH]c2ccccc12 | 12.7 | – |
| O=S(=O)(Cc1cccc(F)c1)N1CCc2ccccc2[C@H]1c1c[nH]c2ccccc12 | 17.2 | – |
| O=S(=O)(Cc1ccccc1)N1CCc2ccccc2[C@@H]1c1n[nH]c2ccccc12 | 9.5 | – |
| O=S(=O)(Cc1ccccc1C(F)(F)F)N1CCc2ccccc2[C@@H]1c1c[nH]c2ccccc12 | 14.8 | – |
| O=S(=O)(Cc1ccccc1)N1C=Cc2ccccc2C1c1c[nH]c2ncccc12 (racemic) | 6.2 | – |
| O=S(=O)(Cc1ccc(F)cc1)N1CCc2ccccc2[C@@H]1c1c[nH]c2ccccc12 | 11.2 | – |
| O=S(=O)(Cc1ccccc1)N1Cc2ccccc2[C@H]1c1c[nH]c2ccccc12 | > 12 | – |
| O=S(=O)(Cc1cccc(F)c1)N1CCc2ccccc2[C@@H]1c1c[nH]c2ccccc12 | 14.2 | – |
| O=S(=O)(Cc1ccc(C(F)(F)F)cc1)N1CCc2ccccc2[C@@H]1c1c[nH]c2ccccc12 | 13.6 | – |
| O=S(=O)(Cc1ccccc1)N1CCc2ccccc2[C@H]1c1c[nH]c2ccccc12 | 13.2 | – |
| O=S(=O)(Cc1ccccc1)N1CC=Cc2ccccc2[C@@H]1c1c[nH]c2ccccc12 | 14.7 | – |
| COc1cc2c(C3c4ccccc4C=CN3S(=O)(=O)Cc3ccccc3)c[nH]c2cn1 (racemic) | 12.7 | – |
| O=S(=O)(Cc1ccc(F)cc1)N1CCc2ccccc2[C@H]1c1c[nH]c2ccccc12 | 25.7 | – |
| O=S(=O)(Cc1ccccc1)N1CCc2ccccc2[C@@H]1c1c[nH]c2ccccc12 | 11.7 | – |

Source: ChEMBL document CHEMBL3414530, “Synthesis, molecular modeling, and biological evaluation of novel RAD51 inhibitors” (Eur J Med Chem, 2015)
